Measurements published in ChEMBL document CHEMBL1828500, “Synthesis and biological evaluation of dihydroindeno and indeno [1,2-e] [1,2,4]triazolo [3,4-b] [1,3,4]thiadiazines as antimicrobial agents” (2011).
Converted amounts (≈) assume the structure as drawn. The source made the active and inactive calls. The rule behind the calls is not given here.

Legend:
Type in all cases: functional
[1] = test system: Aspergillus niger; experiment: Antifungal activity against Aspergillus niger assessed as inhibition of mycelial growth at 4 mg/ml after 7 days; conditions: 168 h, read-out: GI
Procedure, shortened: (§1)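 Poisoned food method. Molds grown on Sabouraud dextrose agar at 25 °C for 7 days to provide inocula. Molten SDA (45 °C) dosed with compound at 4.0 mg/mL in DMSO, then solidified. 8 mm fungal plugs from colony margins placed centrally. Incubated 25 °C for 7 days, in triplicate. % mycelial growth inhibition calculated from colony diameters versus DMSO control. Fluconazole served as positive control.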

[2] = test system: Penicillium sp.; experiment: Antifungal activity against Penicillium sp. assessed as inhibition of mycelial growth at 4 mg/ml after 7 days; conditions: 168 h, read-out: GI; procedure, shortened: as §1
[3] = test system: Staphylococcus aureus; experiment: Antibacterial activity against Staphylococcus aureus MTCC 96 at 2 mg/ml after 24 hrs by agar well diffusion method; conditions: MTCC 96, 24 h, read-out: DIZ
Procedure, shortened: (§2)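 Cultures adjusted to 0.5 McFarland and left 15 min on agar for adsorption. 8 mm wells bored and loaded with compound at 2.0 mg/mL in DMSO. Incubated 37 °C for 24 h. Growth-inhibition zone diameter (mm) read with a zone scale and reported as the average. DMSO served as negative control and ciprofloxacin as positive control.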

[4] = test system: Bacillus subtilis; experiment: Antibacterial activity against Bacillus subtilis MTCC 121 at 2 mg/ml after 24 hrs by agar well diffusion method; conditions: MTCC 121, 24 h, read-out: DIZ; procedure, shortened: as §2
[5] = test system: Bacillus subtilis; experiment: Antibacterial activity against Bacillus subtilis MTCC 121 after 24 hrs by agar well diffusion method; conditions: MTCC 121, 24 h
Procedure, shortened: (§3)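 MIC by modified agar well diffusion. Two-fold serial dilutions (DMSO stock diluted in sterile distilled water), range 256 to 0.5, placed in wells in triplicate. Agar was pre-seeded with 100 standardized inoculum at 10⁶ cfu/mL. Incubated aerobically at 37 °C for 24 h. MIC taken as lowest concentration giving a clear zone, i.e. complete growth inhibition.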

[6] = test system: Staphylococcus aureus; experiment: Antibacterial activity against Staphylococcus aureus MTCC 96 after 24 hrs by agar well diffusion method; conditions: MTCC 96, 24 h; procedure, shortened: as §3
[7] = test system: Aspergillus flavus; experiment: Antifungal activity against Aspergillus flavus assessed as inhibition of mycelial growth at 4 mg/ml after 7 days; conditions: 168 h, read-out: GI; procedure, shortened: as §1
[8] = test system: Escherichia coli; experiment: Antibacterial activity against Escherichia coli MTCC 1652 at 2 mg/ml after 24 hrs by agar well diffusion method; conditions: for zone of inhibition at 2000 µg/mL: MTCC 1652, 24 h, read-out: DIZ; procedure, shortened: as §2
[9] = test system: Pseudomonas aeruginosa; experiment: Antibacterial activity against Pseudomonas aeruginosa MTCC 741 at 2 mg/ml after 24 hrs by agar well diffusion method; conditions: for zone of inhibition at 2000 µg/mL: MTCC 741, 24 h, read-out: DIZ; procedure, shortened: as §2
[10] = test system: Escherichia coli; experiment: Antibacterial activity against Escherichia coli MTCC 1652 after 24 hrs by agar well diffusion method; conditions: MTCC 1652, 24 h; procedure, shortened: as §3
[11] = test system: Pseudomonas aeruginosa; experiment: Antibacterial activity against Pseudomonas aeruginosa MTCC 741 after 24 hrs by agar well diffusion method; conditions: MTCC 741, 24 h; procedure, shortened: as §3

Row | SMILES | inhibition of growth at 4000 µg/mL [1] [%] | inhibition of growth at 4000 µg/mL [2] [%] | zone of inhibition at 2000 µg/mL [3] [mm] | zone of inhibition at 2000 µg/mL [4] [mm] | MIC [5] [µg/mL] | MIC [6] [µg/mL] | inhibition of growth at 4000 µg/mL [7] [%] | diameter of the inhibition zone (DIZ) [8] | diameter of the inhibition zone (DIZ) [9] | MIC [10] [µg/mL] | MIC [11] [µg/mL] | zone of inhibition at 2000 µg/mL [8] [mm] | zone of inhibition at 2000 µg/mL [9] [mm]
1 | Cc1nnc2sc3cc4ccccc4c-3nn12 | 50 | 52.5 | 14.6 | 15.3 | 256 (≈ 1070 µM) | 256 (≈ 1070 µM) | 48.8 | inactive | inactive |  |  |  | 
2 | c1ccc(-c2nnc3sc4cc5ccccc5c-4nn23)cc1 | 45.5 | 51.1 | 14.6 | 15 | 256 (≈ 847 µM) | 256 (≈ 847 µM) | 48.8 | inactive | inactive |  |  |  | 
3 | CC(C)c1nnc2sc3cc4ccccc4c-3nn12 | 48.8 | 44.4 | 15.6 | 17.3 | 128 (≈ 477 µM) | 128 (≈ 477 µM) | 50 | inactive | inactive |  |  |  | 
4 | CCc1nnc2n1N=C1c3ccccc3CC1S2 (configuration not stated) | 58.8 | 57.7 | 25.3 | 21.6 | 32 (≈ 125 µM) | 16 (≈ 62.4 µM) | 55.5 |  |  | 64 (≈ 250 µM) | 128 (≈ 499 µM) | 18.3 | 16
5 | CCc1nnc2n1N=C1c3cccc(C)c3CC1S2 (configuration not stated) | 64.4 | 65.5 | 26.6 | 28 | 4 (≈ 14.8 µM) | 8 (≈ 29.6 µM) | 63.3 |  |  | 32 (≈ 118 µM) | 32 (≈ 118 µM) | 21 | 19.3
6 | OC(Cn1cncn1)(Cn1cncn1)c1ccc(F)cc1F [FLUCONAZOLE] | 81.1 | 83.3 |  |  |  |  | 77.7 |  |  |  |  |  | 
7 | CCc1nnc2sc3cc4ccccc4c-3nn12 | 48.8 | 50 | 16.3 | 17.6 | 128 (≈ 503 µM) | 128 (≈ 503 µM) | 45.5 | inactive | inactive |  |  |  | 
8 | Cc1cccc2c3nn4cnnc4sc-3cc12 | 71.1 | 66.6 | 25.3 | 28.6 | 4 (≈ 16.6 µM) | 16 (≈ 66.6 µM) | 68.8 |  |  | 64 (≈ 266 µM) | 128 (≈ 533 µM) | 20.6 | 18.3
9 | c1ccc(-c2nnc3n2N=C2c4ccccc4CC2S3)cc1 (configuration not stated) | 51.1 | 50 | 20.6 | 16.3 | 128 (≈ 421 µM) | 64 (≈ 210 µM) | 48.8 |  |  | 64 (≈ 210 µM) | 256 (≈ 841 µM) | 18.3 | 14.6
10 | Cc1cccc2c1CC1Sc3nnc(-c4ccccc4)n3N=C21 (configuration not stated) | 55.5 | 60 | 22.3 | 21.6 | 32 (≈ 101 µM) | 32 (≈ 101 µM) | 58.8 |  |  | 128 (≈ 402 µM) | 128 (≈ 402 µM) | 17.3 | 15.6
11 | c1ccc2c(c1)CC1Sc3nncn3N=C21 (configuration not stated) | 51.1 | 51.1 | 15.3 | 17.6 | 128 (≈ 561 µM) | 128 (≈ 561 µM) | 52.5 | inactive | inactive |  |  |  | 
12 | c1ccc2c3nn4cnnc4sc-3cc2c1 | 53.3 | 51.1 | 14.3 | 16 | 128 (≈ 566 µM) | 256 (≈ 1130 µM) | 50 | inactive | inactive |  |  |  | 
